In ChEMBL document CHEMBL1949503, “Design, synthesis, theoretical calculations and biological evaluation of new non-symmetrical choline kinase inhibitors” (Eur J Med Chem, 2012):
pIC50: −log10 of the molar value.

How the values were obtained:
HepG2 [1] = experiment: Cytotoxicity against human HepG2 cells at 10 uM after 24 hrs using crystal violet staining by microplate reader analysis; type: functional; conditions: HepG2, 24 h
Outline: (§1)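 HepG2 cells in MEM with 10% FBS were seeded at 10 000 cells/well and grown 24 h. The medium was then replaced with fresh medium/10% FBS, and cells were exposed to inhibitors for 24 h, or to none. Cells were fixed with 1.1% glutaraldehyde, stained with 0.1% crystal violet and solubilised in 10% acetic acid. A590 was converted to cell number with a standard curve.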

Homo sapiens [2] = organism: Homo sapiens; experiment: Inhibition of human choline kinase assessed as incorporation of 14C from [methyl-14C]choline into phosphocholine at 50 uM after 20 mins by liquid scintillation counter
Outline: (§2)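 Enzyme source was HepG2 cytosol (cells sonicated in 275 mM Tris pH 8.5, 12000 g supernatant), about 50 µg protein. Final mix: 100 mM Tris pH 8.5, 10 mM MgCl2, 10 mM ATP, with inhibitor. Started with 1 mM [methyl-14C]choline, 37 °C for 20 min, stopped by boiling. Phosphocholine was separated on silica TLC and counted by scintillation. IC50 was derived from the concentration series.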

Homo sapiens [3] = organism: Homo sapiens; experiment: Inhibition of human choline kinase assessed as incorporation of 14C from [methyl-14C]choline into phosphocholine at 10 uM after 20 mins by liquid scintillation counter; outline: as §2
HepG2 [4] = experiment: Cytotoxicity against human HepG2 cells at 50 uM after 24 hrs using crystal violet staining by microplate reader analysis; type: functional; conditions: HepG2, 24 h; outline: as §1
[5] = Inhibition of human choline kinase assessed as incorporation of 14C from [methyl-14C]choline into phosphocholine after 20 mins by liquid scintillation counter; outline: as §2
HepG2 [6] = experiment: Cytotoxicity against human HepG2 cells after 24 hrs using crystal violet staining by microplate reader analysis; type: functional, cell-based; conditions: HepG2, 24 h; outline: as §1

inhibition (Homo sapiens [2])	inhibition (Homo sapiens [3])	pIC50 [5]	SMILES	inhibition at 10 µM (HepG2 [1])	inhibition at 50 µM (HepG2 [4])	pIC50 (HepG2 [6])
46.9%	28.6%		Nc1ncnc2c1ncn2Cc1ccc(CCc2ccc(C[n+]3ccc(N4CCCC4)cc3)cc2)cc1	30.1%	45%	
41.9%	36.9%		Nc1ncnc2c1ncn2Cc1ccc(CCCCc2ccc(C[n+]3ccc(N4CCCC4)cc3)cc2)cc1	15.4%	90.1%	
24.8%	0.1%		Nc1ncn(Cc2ccc(CCc3ccc(C[n+]4ccc(N5CCCC5)cc4)cc3)cc2)c2ncnc1-2	11.6%	30%	
81%	38.6%		CN(C)c1cc[n+](Cc2ccc(CCc3ccc(Cn4cnc5c(N)ncnc54)cc3)cc2)cc1	10.5%	10.5%	
59.9%	22.6%		Nc1ncn(Cc2ccc(CCCCc3ccc(C[n+]4ccc(N5CCCC5)cc4)cc3)cc2)c2ncnc1-2	13.7%	46.5%	
27%	0%		Nc1ncnc2c1ncn2Cc1ccc(C[n+]2ccc(N3CCCC3)cc2)cc1	0%	15.5%	
72.8%	50.2%		Nc1ncnc2c1ncn2Cc1ccc(-c2ccc(C[n+]3ccc(N4CCCC4)cc3)cc2)cc1	10.4%	45%	

The remaining lines, values behind:

SMILES	inhibition (Homo sapiens [2])	inhibition (Homo sapiens [3])	pIC50 [5]	inhibition at 10 µM (HepG2 [1])	inhibition at 50 µM (HepG2 [4])	pIC50 (HepG2 [6])
CN(C)c1cc[n+](Cc2ccc(-c3ccc(Cn4cnc(N)c5ncnc4-5)cc3)cc2)cc1	71.4%	62.3%	5.21	10%	7%	
CN(C)c1cc[n+](Cc2ccc(CCCCc3ccc(Cn4cnc5c(N)ncnc54)cc3)cc2)cc1	89.7%	66.7%	4.97	10.2%	45.5%	4.30
CN(C)c1cc[n+](Cc2ccc(Cn3cnc4c(N)ncnc43)cc2)cc1	54.1%	46.7%		0%	5.1%	
CN(C)c1cc[n+](Cc2ccc(Cn3cnc(N)c4ncnc3-4)cc2)cc1	50.2%	25%		10.3%	2.5%	
CN(C)c1cc[n+](Cc2ccc(-c3ccc(Cn4cnc5c(N)ncnc54)cc3)cc2)cc1	51%	37.6%		0%	10.3%	
CN(C)c1cc[n+](Cc2ccc(CCCCc3ccc(Cn4cnc(N)c5ncnc4-5)cc3)cc2)cc1	68.2%	61.3%		14.3%	56.1%	4.41
